A selection: hits, their analogues and other compounds. The true share with any hit is near 12%.
ABCG2 block: inhibitors of human ABCG2 transporter, ABCB1 counter-screen. inhibition, % at 6.6 µM. hit rate 0.1% among 190,000. Q9UNQ0. IgMXP3 cells, JC-1 efflux, flow cytometry. AID 1325;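 active = inhibition above 80%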
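Test system: IgMXP3 cells (ABCG2) mixed with DDAO far-red-labelled CCRF-Adr cells (ABCB1). Reagent: JC-1 transporter substrate. Compound dosing: single test compound dose, 6.6 µM final. Times: 10 min compound exposure, 25 °C. Detection: flow cytometry of retained JC-1 fluorescence. Read-out basis: efflux inhibition in percent versus controls. Controls: nicardipine and DMSO wells.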
ABCB1 inh: inhibitors of human ABCB1 transporter, ABCG2 counter-screen. P08183. CCRF-Adr cells, JC-1 efflux, flow cytometry. inhibition, % at 6.6 µM. hit rate 0.067% among 190,000; in the data active = inhibition above about 40%;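 also: higher value means more JC-1 retained so stronger ABCB1 efflux block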
Lmaj promast: reduces viability of Leishmania major promastigotes; resazurin fluorescence viability; inhibition, % at 10 µM; hit rate 9% among 200,000; in the data active = inhibition above about 50%;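 also: promastigotes grown with compound for 44 hours at 28 °C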
RAM network inh: yeast RAM network inhibition; inhibition, % at 50 µM; S. cerevisiae dse1pr::URA3 reporter, 5-FOA growth OD615, 2 d; analog-sensitive cbk1-as2 kinase mutant strain; AID 868; hit rate 1.8% among 190,000;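 active = inhibition above a set limit, 3 SD over mean compound inhibition, cut at about 8.4% in these data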;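 also: inhibition rescues growth on 5-FOA so higher OD means more RAM inhibition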
WT yeast gro inh: growth inhibition of WT yeast, mitochondrial fusion screen. inhibition, % at 10 µM. mitochondrial fusion phenotypic screen, WT strain. hit rate 2.1% among 190,000; in the data active = inhibition above about 58%; tested in S. cerevisiae
Numbers stand for hits; i = inactive; nt = no result shown.

SMILES	ABCG2 block	ABCB1 inh	Lmaj promast	RAM network inh	WT yeast gro inh
Cc1cc(C)c2ccc(NN)nc2c1O	i	i	99.5	i	i
Cc1ccc(C)c(OCCn2cc(/C=C(/C#N)C(=O)NCC3CCCO3)c3ccccc32)c1 (stereo not given)	i	i	98	8.8	i
Oc1c(C(c2ccccn2)N2CCC(Cc3ccccc3)CC2)cc(Cl)c2cccnc12 (stereo not given)	i	i	99	i	i
CN1/C(=C\C=N\O)C(C)(C)c2ccccc21	i	i	i	i	i
O=C(Nc1nnc(-c2ccc(Cl)cc2)o1)c1ccc(N2C(=O)CCC2=O)cc1	i	i	66	i	i
O=C(NNc1ccccc1[N+](=O)[O-])Nc1ccc(Cl)c(Cl)c1	i	i	78	i	i
COc1ccccc1S(=O)Cc1ccc(C(=O)NCCc2ccc(Cl)cc2)o1 (stereo not given)	i	i	i	i	i
O=C(O)C1=C[C@H](c2coc3ccccc3c2=O)C[C@H](OCc2ccc(CO)cc2)O1	i	i	i	i	i
O=C(NCCc1c[nH]c2ccccc12)/C(=C\c1ccco1)NC(=O)c1ccco1	i	i	55.5	i	i
CC1(C)CC2CC(C)(CN2S(=O)(=O)c2ccc(C(=O)Nc3ccc(Cl)c(S(=O)(=O)N4CCOCC4)c3)cc2)C1 (stereo not given)	i	i	97	i	i
O=C(c1ccco1)N1CCN(Cc2ccccc2C(F)(F)F)CC1	nt	nt	i	nt	nt
COc1ccc(N(CC(=O)N/N=C/c2ccc3c(c2)OCO3)S(=O)(=O)c2ccccc2)cc1	i	i	i	9.2	i
CCOC(=O)N(CC)OC(=O)Nc1ccc(Cl)cc1	i	i	i	i	i
COC(=O)[C@@]1(Cc2ccc(OC)cc2)[C@H]2c3cc(C(=O)N4CCCC4)n(Cc4ccc(OC)c(OC)c4)c3C[C@H]2CN1C(=O)c1ccccc1	i	i	i	i	i
COc1ccccc1CNC(=O)C1CC(c2ccccc2[N+](=O)[O-])=NO1 (stereo not given)	i	i	i	i	i
COc1ccc(NS(=O)(=O)c2cc(NC(=O)c3ccco3)ccc2N2CCCC2)cc1	i	i	82.3	i	i
CN(C(=O)CO/N=C/c1ccc(OC(F)F)cc1)C1CCS(=O)(=O)C1 (stereo not given)	i	i	i	i	i
Cc1ccc(-c2nnn(CC(=O)N(c3ccc4c(c3)OCCO4)C(C(=O)NCC3CCCO3)c3ccc(F)cc3)n2)o1 (stereo not given)	i	i	i	i	i
Cc1ccc(S(=O)(=O)CCC(=O)OCc2ccc(Cl)cc2)cc1	i	i	54.8	i	i
CCOC(=O)c1cc(-c2ccc(F)cc2)n(CCC(=O)NC2CCN(Cc3ccccc3)CC2)c1C	i	i	80	i	i
Cc1c(C(=O)O)cccc1-c1ccc(/C=N/Nc2ccc(Br)cc2)o1	i	i	i	i	i
S=C(NCc1ccccc1)NCc1cccc(CNC(=S)NCc2ccccc2)c1	i	i	85	i	i
COc1ccc(NS(=O)(=O)c2cc(NC(=O)c3cc(=O)c4ccccc4o3)ccc2OC)cc1	i	i	i	9.6	i
COC(=O)c1cc(S(=O)(=O)n2nc(C)c(Br)c2C)c(Cl)cc1Cl	i	i	89	i	nt
COc1ccc(-c2c(C)oc3c(CN4CCN(CCO)CC4)c(O)ccc3c2=O)cc1OC	i	i	99	i	i
SMILES	ABCG2 block	ABCB1 inh	Lmaj promast	RAM network inh	WT yeast gro inh
CCOC(=O)C1CCCN(C/C=C/c2ccccc2[N+](=O)[O-])C1 (stereo not given)	i	i	85	i	i
COc1ccccc1NC(=O)C1=C(C)NC(=O)NC1c1cc(C)cs1 (stereo not given)	i	i	i	i	i
C/C(=C\c1ccccc1)CN1CCC(C(=O)N2CCC(C)CC2)CC1	i	i	93	i	i
CC(=O)CSc1nc2ccc(Nc3nc(N4CCOCC4)nc(N4CCOCC4)n3)cc2s1	i	i	64	i	i
CCC(c1nnnn1C(C)(C)C)N(Cc1ccco1)Cc1cc2cccc(C)c2[nH]c1=O (stereo not given)	i	i	61.5	i	i
Cc1ccccc1N=C1NC(=O)CS1	i	i	i	i	i
CCOc1ccc(-c2nc(S(=O)(=O)c3ccccc3)c(NCc3cccnc3)o2)cc1	i	i	83.4	i	i
N#C/C(=C\c1cn(Cc2ccccc2)c2ccccc12)C(=O)NCc1ccco1	i	i	51	i	i
CNC(=O)NC(=O)COC(=O)/C=C/c1cccc(Br)c1	i	i	i	i	i
O=C(CSc1nnc(-c2cccs2)o1)c1cccs1	i	i	i	i	i
Cc1ccc2c(c1)c1c(n2CC(O)Cn2c(C)nc3ccccc32)CCCC1 (stereo not given)	i	i	i	i	i
